RAD54 inh = RAD54 (human) branch migration inhibition | Q92698 | RAD54 Holliday junction branch migration, FAM/BHQ fluorescence | inhibition, % at 10.4 µM | hit rate 0.14% among 360,000 | AID 602329;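 active = mean normalized replicate activity at least 40 and at least half of replicates scoring 40 or more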;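 note: 0% = median of neutral control wells and 100% = median of positive control wells; inhibitors cause a drop in the FAM fluorescence signal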
AF4-AF9 inh = MLL-AF4/AF9 protein interaction inhibition; P42568; AlphaScreen, biotin-AF4 peptide binding to FLAG-AF9; inhibition, % at 10 µM; hit rate 0.47% among 350,000; AID 651704;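 active = every replicate reaching a set inhibition limit, whatever the replicate mean, cut at about 25% in these data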;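 note: 0% = plate neutral control median and 100% = total signal loss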
RAD52 anneal inh = inhibitors of human RAD52 DNA annealing. recombinant RAD52 DNA annealing, FRET fluorescence. inhibition, % at 18.7 µM. hit rate 0.46% among 360,000. AID 651710;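 active = every replicate showing at least 50% inhibition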
Target sequence (P43351 whole entry, looked up): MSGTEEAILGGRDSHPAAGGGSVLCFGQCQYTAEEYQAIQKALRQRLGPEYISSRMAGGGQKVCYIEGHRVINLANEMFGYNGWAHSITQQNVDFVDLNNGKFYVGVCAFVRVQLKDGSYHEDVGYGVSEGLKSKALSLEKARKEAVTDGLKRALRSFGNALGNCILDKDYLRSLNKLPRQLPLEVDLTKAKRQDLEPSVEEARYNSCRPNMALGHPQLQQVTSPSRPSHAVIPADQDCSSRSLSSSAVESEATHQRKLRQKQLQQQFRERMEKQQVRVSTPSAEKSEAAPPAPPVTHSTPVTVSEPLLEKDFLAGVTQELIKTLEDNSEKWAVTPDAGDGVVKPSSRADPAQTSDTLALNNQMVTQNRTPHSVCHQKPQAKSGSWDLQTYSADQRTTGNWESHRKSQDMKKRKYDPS
FN deposit inh = fibronectin deposition inhibition; hit rate 0.086% among 350,000; inhibition, % at 12.6 µM; AH1F fibroblasts, Alexa488-fibronectin deposition fluorescence, overnight;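 active = mean inhibition across replicates of 30% or more, regardless of how many single replicates reach that level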;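 note: positive control wells lacked labelled fibronectin entirely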
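Material: AH1F fibroblast monolayer depositing Alexa488-labelled fibronectin into matrix / Amount: 10000 AH1F cells per well / Signal: fluorescence 485/525 nm / Medium: DMEM, 2% serum / Compound: single dose, pinned / Incubation: 1 h cell adhesion before compound, then overnight fibronectin incubation / Reagent: Alexa488-FN, 24 nM final / Read-out: inhibition of fibronectin deposition signal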
Glyco luc inh = blocks N-linked glycosylation in D54 reporter cells; D54 ERlucT glycosylation luciferase reporter, 24 h; percent of 100 nM tunicamycin response; reporter increase, % at 12.5 µM; hit rate 0.23% among 360,000; AID 588692;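 active = mean luciferase reporter signal, scaled so untreated is 0 and the glycosylation-blocking control 100, at or above a set limit in every replicate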;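 note: luciferase carries N-glycosylation sites so blocking glycosylation raises the light; 0% = median of neutral control wells and 100% = median of 100 nM tunicamycin wells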
AlphaScreen intf = interferes with the AlphaScreen assay signal; AlphaScreen interference counter-screen, signal luminescence; shares compounds with AF4-AF9 inh; AID 720494; AC50, µM (doses to about 12 µM), for the others: at the highest dose activity change, negative = inhibition; hit rate 45% among 530; cut-off not given, nearly all actives have AC50 up to about 14 µM
Starred values were filed as active, the others as inactive; / = not tested or not shown; ! = not confirmed by another sample. This is a sample that favours compounds with a hit; in the whole collection about 0.92% have one here.

SMILES	RAD54 inh	AF4-AF9 inh	RAD52 anneal inh	FN deposit inh	Glyco luc inh	AlphaScreen intf
COc1ccccc1Nc1c2c(nc3ccc(N)cc13)CCCC2	11	61*	13	2	7	-21%
CCOc1cc(/C=N/N=C(N)N)ccc1OCc1ccc(Cl)cc1	17	27*	-64	9	-13	-27%
CCN(CC)c1ccc(CNc2nc3ccccc3n2CCN2CCCCC2)cc1	/	44*	-69	0	-9	-28%
CN1c2ccc(C3=CCCCC3)cc2[C@@H]2[C@@H](CCN2C(=O)C2CC2)[C@H]1CO	/	18	9	-1	/	/
CC(=O)NC(c1cc(Cl)c2cccnc2c1O)C(C)C (centres undefined)	-5	11	-12	-9	-12	/
Cc1ccc(S(=O)(=O)Nc2ccc3c(c2)C(=O)N([C@@H](C)CO)C[C@@H](C)[C@H](CN(C)Cc2ccncc2)OCCCC[C@H](C)O3)cc1	-22	-1	5	-1	/	/
Oc1c(C(c2ccccc2Cl)N2CCCC2)ccc2cccnc12 (centres undefined)	/	91*	-30	2	-9	2.1µM*
COc1ccc(NC2CCCN(Cc3cccc4cnccc34)C2)cc1OC (centres undefined)	3	26*	26	-6	5	-28%
CCOC(=O)c1c(C)oc2cc(Cl)c(O)c(CN(C)C)c12	/	4	10	1	0	/
Oc1c(C(c2ccc(Cl)cc2)N2CCCC2)cc(Cl)c2cccnc12 (centres undefined)	/	56*	-20	-1	21	-44%
CCCN(C(=O)c1cccc(S(=O)(=O)N2CCN(Cc3ccccc3)CC2)c1)C1CCS(=O)(=O)C1 (centres undefined)	-9	6	-2	-2	-2	/
CCN(CC)S(=O)(=O)c1ccc(N2CCOCC2)c(NC(=O)c2ccc(F)cc2)c1	/	-1	-17	-2	4	/
CC(=O)N(C)C[C@H]1Oc2ncccc2C(=O)N(C)C[C@@H]1C	/	/	/	1	/	/
CCN(CC)CCSc1nc2ccccc2c(=S)n1-c1ccccc1	/	34*	3	-5	/	-28%
Oc1cc(NCCN2CCOCC2)cc2cccnc12	-12	27*	48	-10	21	12µM*
CCN1CCn2c3c(c4cc(Cl)ccc42)CCCC31 (centres undefined)	10	12	/	12	-1	/
CCC1CCCCN1C(=S)NN=C(C)c1ccccn1 (centres undefined)	/	37*	-86	6	/	7.4µM*
Cc1ccc(N2CCOCC2)c2c1C(=O)c1ccccc1C2=O	/	64*	20	13	3	10µM*
CN(C)c1ccc(C(CNC(=O)c2ccccc2)c2c[nH]c3ccccc23)cc1 (centres undefined)	/	29*	2	2	-2	-27%
Cc1noc(C)c1NC(=O)N(C)C[C@H]1Oc2ccc(NS(=O)(=O)c3cccs3)cc2C(=O)N([C@@H](C)CO)C[C@@H]1C	-3	-11	-7	/	/	/
Oc1ccc(O)c(C=NNC(=S)NC2CC3CC2C2C=CCC32)c1 (centres undefined)	-2	35*	-20	8	0	12µM*
COc1ccc(NC(=O)Nc2ccc3c(c2)C(=O)N([C@@H](C)CO)C[C@@H](C)[C@@H](CN(C)S(=O)(=O)c2c(C)noc2C)OCCCC[C@@H](C)O3)cc1	0	/	/	/	/	/
CC(C)C1CC(CCNCc2ccc(N(C)C)cc2)(c2ccccc2)CCO1 (centres undefined)	-7	39*	7	-8	-7	8.6µM*
COc1cccc(NC(=O)N2CC3(C2)[C@H](c2ccccc2)[C@H](CO)N3C(=O)C2CCC2)c1	/	-5	/	12	/	/
O=C(NC1CCCCC1)C(c1cccs1)N(CCCN1CCOCC1)C(=O)c1ccc(-c2ccccc2)[nH]1 (centres undefined)	/	31*	-17	6	-6	-17%
O=C(CN1CCCC1)N/N=C/c1c(O)ccc2ccccc12	17	38*	-34	-4	-3	5.7µM*

Source: PubChem BioAssay (Broad Institute)
